Screening results (PubChem)
An excerpt weighted towards active compounds, which were near 4.1% of everything screened.
KCNQ1 pot – potentiates or activates the human KCNQ1 potassium channel | P51787 | CHO-K1 KCNQ1, thallium flux FluxOR fluorescence; hits give high values | B-score at 10 µM | 310,000 compounds, 0.35% hits;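 active = fluorescence ratio B-score, a plate-corrected score, at least three library SD, with initial intensity B-score within 5 SD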
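assay system = CHO-K1 cells stably expressing KCNQ1 | medium = assay buffer, equal DMSO in all wells | timing = 37 °C overnight plating, 90-min dark dye load, 20-min compound pretreatment | measured by = kinetic FluxOR thallium fluorescence, 10-s 1-Hz baseline, 110-s post-stimulus read | measure = fluorescence change relative to baseline, converted to B score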
KCNQ1 block – inhibitors of human KCNQ1 potassium channel; CHO-K1 KCNQ1, FluxOR thallium flux fluorescence; hits give high values; B-score at 10 µM; P51787; 310,000 compounds, 1.3% hits;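 active = compounds whose thallium flux B-score, printed positive for inhibition, exceeds three library SD while starting fluorescence stays within three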;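 also: channel opened by potassium depolarization with thallium stimulus after 20 min compound exposure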
KCC2 mod – modulates chloride dependent transport by human KCC2. Q9H2X9. KCC2 cells, thallium flux FluoZin-2 fluorescence. B-score of Tl+ flux slope (higher = more flux/activation; lower = inhibition) at 10 µM. 190,000 compounds, 2.2% hits;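 active = thallium flux slope and its plate-corrected score both differing from the plate sample mean at a set confidence after two filtering rounds, in either direction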;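 also: slope of fluorescence scaled to starting intensity during 10 to 20 s after thallium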
KCNK3 block – human KCNK3 channel inhibition, primary screen; O14649; CHO-KCNK3 thallium flux, FluxOR fluorescence; hits give low values; B-score at 10 µM; 340,000 compounds, 0.84% hits;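 active = B-score under library mean minus 4 SD, starting fluorescence ratio at most library mean plus 5 SD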;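 also: more negative B-score means stronger inhibition of thallium flux through KCNK3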
KCNK9 block – human KCNK9 channel inhibition. Q9NPC2. HEK293 KCNK9, FluxOR thallium flux fluorescence; hits give low values. B-score at 10 µM. 310,000 compounds, 1.2% hits. AID 488922;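 active = ratio B-score over 3 SD below the library mean, with starting fluorescence within 5 SD of its mean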;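 also: negative B-score means less thallium flux so channel inhibition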
hERG rescue – hERG (human) protection from proarrhythmic block | Q12809 | CHO-hERG, FluxOR thallium flux, dofetilide IC70 present | activation (rescue from dofetilide block), less the hit threshold, % at 10 µM | 310,000 compounds, 0.51% hits;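 active = activation above the mean of controls blocked by dofetilide plus 5 SD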;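 also: thallium influx through hERG after potassium depolarization seen as dye fluorescence rise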
Target sequence (Q12809 whole entry, looked up): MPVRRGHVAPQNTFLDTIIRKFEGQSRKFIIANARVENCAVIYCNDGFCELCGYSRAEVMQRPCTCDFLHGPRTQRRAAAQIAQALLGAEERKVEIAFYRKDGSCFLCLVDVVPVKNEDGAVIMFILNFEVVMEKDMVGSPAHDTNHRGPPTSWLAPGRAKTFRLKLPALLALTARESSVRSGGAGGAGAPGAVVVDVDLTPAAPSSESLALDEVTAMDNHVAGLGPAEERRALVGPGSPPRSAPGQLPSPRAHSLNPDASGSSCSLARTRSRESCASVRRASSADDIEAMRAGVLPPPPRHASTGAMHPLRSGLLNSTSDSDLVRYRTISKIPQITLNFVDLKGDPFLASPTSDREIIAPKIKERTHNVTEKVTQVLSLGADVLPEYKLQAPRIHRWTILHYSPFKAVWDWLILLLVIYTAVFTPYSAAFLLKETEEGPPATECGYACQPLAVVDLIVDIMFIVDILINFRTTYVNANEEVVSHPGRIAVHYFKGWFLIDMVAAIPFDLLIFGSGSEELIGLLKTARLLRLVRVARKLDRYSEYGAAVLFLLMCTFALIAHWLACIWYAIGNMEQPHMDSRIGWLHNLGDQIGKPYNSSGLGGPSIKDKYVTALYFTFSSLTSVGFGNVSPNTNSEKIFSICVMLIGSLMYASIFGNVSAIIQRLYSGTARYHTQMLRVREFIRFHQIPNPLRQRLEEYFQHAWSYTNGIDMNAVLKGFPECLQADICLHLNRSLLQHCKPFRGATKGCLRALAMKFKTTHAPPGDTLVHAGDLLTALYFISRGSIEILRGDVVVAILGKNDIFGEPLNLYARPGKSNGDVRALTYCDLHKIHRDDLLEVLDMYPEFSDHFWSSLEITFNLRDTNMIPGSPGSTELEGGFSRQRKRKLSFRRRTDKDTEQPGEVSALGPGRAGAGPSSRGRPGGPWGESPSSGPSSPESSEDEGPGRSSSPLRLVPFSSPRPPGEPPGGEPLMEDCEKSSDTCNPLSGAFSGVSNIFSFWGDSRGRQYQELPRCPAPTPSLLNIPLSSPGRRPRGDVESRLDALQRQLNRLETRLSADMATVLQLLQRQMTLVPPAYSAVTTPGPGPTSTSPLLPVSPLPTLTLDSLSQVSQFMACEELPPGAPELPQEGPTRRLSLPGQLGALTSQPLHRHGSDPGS
KCC2 secondary – KCC2 (human) modulation, secondary assay. normalised thallium flux (F/F0 slope) at 10 µM. shares compounds with KCC2 mod. HEK293-KCC2, thallium flux, FluoZin2 fluorescence; hits give high values. 3,700 compounds, 15% hits;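 active = thallium flux slope above the same plate's solvent-only control mean plus 3 SD; inconclusive = the two replicate wells disagree; inactive = no significant difference from solvent-only control wells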
KCC2 bumet counter – thallium flux persisting under bumetanide in KCC2 cells, counter-screen secondary assay | shares compounds with KCC2 mod | HEK293-KCC2 + bumetanide/ouabain, thallium flux FluoZin2; hits give high values | normalized thallium flux at 10 µM | 3,700 compounds, 49% hits | AID 1714;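 active = thallium entry rate above the same plate's blocked-transporter control wells by more than 3 SD; inconclusive = the two repeat wells disagree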;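 also: raw slope of fluorescence over initial fluorescence between 10 and 20 s after thallium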
KCC2 secondary2 – KCC2 (human) modulation, second secondary assay; shares compounds with KCC2 mod; HEK293-KCC2, thallium flux FluoZin2 fluorescence; actives lie on both sides; F/F0 rise rate, 10–20 s post-thallium; normalized thallium flux at 10 µM; 3,700 compounds, 23% hits;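 active = thallium flux slope more than 3 SD above or below the plate's solvent-only control mean, mostly below; inconclusive = the two repeat wells disagreed; inactive = no significant shift from solvent-only controls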;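 also: raw slope with 0.1% DMSO as baseline and bumetanide as block control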
HEK293 Tl flux – parental HEK flux effect, counter-screen. HEK293 parental cells, thallium flux FluoZin2, ouabain; baseline-ratio fluorescence slope, 10–20 s after thallium. thallium flux rate (normalised fluorescence) at 10 µM. 3,700 compounds, 46% hits. shares compounds with KCC2 mod;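 active = thallium flux rate significantly above the same plate's solvent-only control wells, beyond their mean plus 3 SD; inconclusive = the two replicate wells gave conflicting results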
KCC2 ouabain – KCC2 (human) modulation, ouabain retest | HEK293-KCC2, thallium flux FluoZin2 fluorescence; bidirectional: low = inhibitor, high = activator | AID 1717 | 3,700 compounds, 48% hits | raw Tl+ flux slope (below DMSO = inhibition, above = activation) at 10 µM | shares compounds with KCC2 mod;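 active = thallium flux slope beyond 3 SD from same-plate DMSO control mean in most replicates, usually higher, sometimes lower; inconclusive = repeat tests gave conflicting results; inactive = no significant difference from controls in most replicates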;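 also: slope of initial-normalized fluorescence between seconds 10 and 20 after thallium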
HEK293 Tl flux2 – counter-screen for KCC2 modulators: effect in parental HEK293 cells; shares compounds with KCC2 mod; thallium flux FluoZin-2 fluorescence slope; 3,700 compounds, 33% hits; thallium flux slope at 10 µM;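 active = thallium flux slope above the same plate's solvent-control mean plus 3 SD in both duplicate wells; inconclusive = duplicate wells that disagreed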;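 also: run without ouabain in cells lacking the KCC2 cotransporter; slope of fluorescence scaled to its starting value between 10 and 20 s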
An asterisk follows results filed as active; i = inactive; ? = inconclusive; . = not tested or not shown.

SMILES	KCNQ1 pot	KCNQ1 block	KCC2 mod	KCNK3 block	KCNK9 block	hERG rescue	KCC2 secondary	KCC2 bumet counter	KCC2 secondary2	HEK293 Tl flux	KCC2 ouabain	HEK293 Tl flux2
S=c1[nH]nc(-c2cccc(Cl)c2)n1/N=C/c1ccco1	i	i	13.8*	.	i	-5.3	?	0.0207*	0.0381	0.0179*	0.0315*	0.0115
O=C(CN1C(=O)NC2(CCCC2)C1=O)Nc1nc(-c2ccccc2)cs1	i	i	.	i	i	-2.8	.	.	.	.	.	.
Cc1ccc2c(Cl)cc(Cl)c(OCC(=O)NC3CCS(=O)(=O)C3)c2n1 (stereo not drawn)	i	i	10.5*	i	i	-6.2	0.0178	0.019*	0.0304	0.0158*	0.0223*	0.0155*
CCOC(=O)N1CCN(C(=O)COC(=O)c2cc(C)ccc2C)CC1	.	.	.	i	.	.	.	.	.	.	.	.
COc1ccc2nc3n(c(=O)c2c1)-c1ccc(Cl)cc1C(=O)NC3Cc1ccc(O)cc1 (stereo not drawn)	.	.	.	i	.	.	.	.	.	.	.	.
CC(C)C(=O)NC(=S)N1CCc2ccccc21	i	i	5.17*	i	i	2.3	0.00669	0.0207*	?	0.0182*	0.0283*	0.0165*
CCCn1nnnc1SCC(=O)Nc1ccc(F)cc1	i	i	0.0557	i	i	-10.8	.	.	.	.	.	.
c1ccc2c(c1)nc(N1CCCCC1)c1ccccc12	i	i	-0.992	i	i	-3.6	.	.	.	.	.	.
O=C(NC(=S)Nc1ccccc1N1CCCCC1)c1ccccc1	i	i	11.9*	i	i	-4.8	0.00635	0.0228*	0.0338	0.0112*	0.0277*	?
COc1ccc(OC)c(-c2csc(N(C)C(=O)Cc3ccccc3)n2)c1	i	i	-0.36	i	i	-15.8	.	.	.	.	.	.
CC(Oc1ccc(S(=O)(=O)N2CCCC2)cc1[N+](=O)[O-])C(=O)NC1(C#N)CCCCC1 (stereo not drawn)	.	.	.	i	.	.	.	.	.	.	.	.
COc1cccc2cc(-c3nnc(SCC(=O)Nc4nc(C)cs4)n3C)oc12	i	i	-2.96*	i	i	-12.3	0.00851	0.00573	0.0299	0.00669	0.0235	0.0103
Cc1ccc(C(=O)Nc2nnc(-c3ccco3)o2)cc1C	i	i	7.98*	i	i	-5.6	0.013*	0.0389*	0.0294	0.0194*	0.0377*	0.0111*
Cc1nn(-c2ccccc2)c2c1C(c1ccccc1)C(C#N)=C(N)O2 (stereo not drawn)	i	i	0.767	i	i	-10.4	.	.	.	.	.	.
COC(=O)c1ccc(/C(O)=C(\C#N)c2nc3ccccc3s2)cc1	i	i	-6.78*	i	i	-12.7	0.008	0.00676	0.0341	0.00376	0.0135*	0.01
O=C(c1cc(COc2c(F)cccc2F)on1)N1CCC(c2ccncc2)CC1	i	i	.	i	i	-17.9	?	0.00845*	?	0.00722	0.0188*	0.0101
CCOc1ccc(NC(=O)CSc2nnc(CCNC(=O)c3ccc(OC)cc3)n2CC)cc1	i	i	.	i	i	-4.6	0.0112	?	0.0348	0.00772	0.0218	?
COC(=O)Cc1[nH]n(-c2nc3ccccc3s2)c(=O)c1C(C)=Nc1ccc(Cl)cc1	i	i	7.45*	i	i	-8.9	0.00873	0.0143*	0.0299	0.0126*	?	?
CC(=O)c1cccc(NC(=S)NC(=O)C(C)C)c1	i	i	0.605	i	i	1.6	.	.	.	.	.	.
CC1CC(C)CN(c2ncc3c(n2)CC(c2ccccc2Cl)CC3=O)C1 (stereo not drawn)	i	i	-0.329	i	i	-12.4	.	.	.	.	.	.
CC[n+]1cccc(-c2nc3ccccc3s2)c1	i	i	-0.136	i	i	-13.1	.	.	.	.	.	.
O=C(c1ccc(NC2=NC3CS(=O)(=O)CC3S2)cc1)N1CCN(c2ccc([N+](=O)[O-])cc2)CC1 (stereo not drawn)	i	i	.	i	i	-1.9	.	.	.	.	.	.
CCOC(=O)c1c(NC(=O)CSc2nnnn2C)sc(C)c1C	i	i	-0.474	i	i	-7.1	.	.	.	.	.	.
CCOC(=O)c1c(C)nc(C)c(C(=O)OCC)c1-c1ccccc1	i	i	-0.995	i	i	-10.7	0.00983	0.00527	0.0316	0.00614	0.0205	0.00973
C/C(=N\NC(=O)c1ccc(Cl)c(Cl)c1)c1ccc(Br)s1	i	i	7.17*	i	i	-8.0	0.00755	0.00897*	0.0359	0.0225*	0.0253*	0.0169*
SMILES	KCNQ1 pot	KCNQ1 block	KCC2 mod	KCNK3 block	KCNK9 block	hERG rescue	KCC2 secondary	KCC2 bumet counter	KCC2 secondary2	HEK293 Tl flux	KCC2 ouabain	HEK293 Tl flux2
COc1ccc(OC)c(NC(=O)CSc2ccccc2)c1	i	i	0.569	i	i	-2.0	.	.	.	.	.	.
CCc1ccc(S(=O)(=O)Nc2ccc(O)c3c(=O)cc(-c4ccccc4Cl)oc23)cc1	i	i	1.16	i	i	-7.4	.	.	.	.	.	.
Oc1c(Cl)cc(Cl)c2cccnc12	i	i	87.5*	i	i	-6.8	0.0194*	0.119*	0.0472*	0.098*	0.0956*	0.0318*
COc1c(C)cc(C(=O)C2CCCN(C(=O)c3csc(C)n3)C2)cc1C (stereo not drawn)	i	i	.	i	i	-6.4	.	.	.	.	.	.
Cc1ccc(NC(=O)CCCSc2ccccc2)cc1S(=O)(=O)N1CCOCC1	i	i	-2.98*	i	i	-0.7	0.0183	0.00445	?	0.00681	0.0155	0.01
COc1ccc(-c2cc(C)nc(SCc3cccc(C(=O)O)c3)n2)cc1	i	i	-4.84*	i	i	-14.4	0.0105	0.0126*	0.0342	0.00899*	0.0231	?
CC(=O)N1CCN(c2ccc(NCc3ccc(-c4ccc(Br)cc4)o3)cc2)CC1	.	.	.	i	.	.	.	.	.	.	.	.
